Measurements: ChEMBL document CHEMBL1153331, “Antitumour and antimalarial activity of artemisinin-acridine hybrids” (Bioorg Med Chem Lett, 2009)
Calls of active or inactive are those of the source. The rule behind the calls is not given here.

Assays:
HL-60 [1] = assay: Cytotoxicity against human HL60 cells after 72 hrs by MTT assay; format: functional, cell-based; conditions: HL-60, 72 h
Procedure, shortened: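 MTT viability: 2.5 × 10^4 cells/well in triplicate, exposed to 0.01–100 µM compound for 72 h at 37 °C, 5% CO2; MTT 3 h at 37 °C, SDS/DMF lysis 4 h; absorbance 570 nm (reference 590 nm); expressed as % of vehicle-only cells; IC50 from individual inhibition curves; means of three experiments with SD.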

HL-60 [2] = assay: Induction of apoptosis in human HL60 cells assessed as induction of mitochondrial membrane depolarization at 1 uM by tetramethylrhodamine ethyl ester-based flow cytometry; format: functional, cell-based
Procedure, shortened: (§1)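 HL60 cells treated 24 h; 5 × 10^5 cells washed in HBSS, loaded with 50 nM TMRE in HBSS for 10 min at 37 °C; ≥500 cells read by flow cytometry on FL-2 to score depolarised mitochondria; mean ± SD of three independent experiments, Mann-Whitney U vs drug blank.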

HL-60 [3] = assay: Induction of apoptosis in human HL60 cells assessed as induction of mitochondrial membrane depolarization by tetramethylrhodamine ethyl ester-based flow cytometry; format: functional, cell-based; procedure, shortened: as §1
MDA-MB-231 = assay: Cytotoxicity against human MDA-MB-231 cells after 72 hrs by MTT assay; format: functional, cell-based; conditions: MDA-MB-231, 72 h
MCF7 = assay: Cytotoxicity against human MCF7 cells after 72 hrs by MTT assay; format: functional, cell-based; conditions: MCF7, 72 h
HL-60 [4] = assay: Induction of apoptosis in human HL60 cells assessed as accumulation at sub-G0/G1 phase at 10 uM after 24 hrs by propidium iodide-based flow cytometry; format: functional
Procedure, shortened: (§2)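 HL60 cells treated 24 h; 1 × 10^6 cells washed in HBSS, fixed in ice-cold 70% ethanol at −20 °C for 2 h, stained with PI (40 µg/mL) plus RNase 0.1 mg/mL and 3.8 mM sodium citrate in PBS, 30 min at 37 °C; ≥5000 cells read on FL-2; sub-G0/G1 fraction from DNA content; mean ± SD of three independent experiments, Mann-Whitney U vs drug blank.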

HL-60 [5] = assay: Induction of apoptosis in human HL60 cells assessed as induction of mitochondrial membrane depolarization at 10 uM after 24 hrs by tetramethylrhodamine ethyl ester-based flow cytometry; format: functional; procedure, shortened: as §1
Plasmodium falciparum = assay: Antimalarial activity after 48 hrs against chloroquine-sensitive Plasmodium falciparum 3D7 by [3H]hypoxanthine uptake; format: functional, organism-based
HL-60 [6] = assay: Induction of apoptosis in human HL60 cells assessed as caspase-3 activation after 24 hrs by Western blot analysis; format: functional, cell-based
Procedure, shortened: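 HL60 cells treated 24 h with 0.5, 1.0, 5 or 10 µM alongside untreated control; 3 × 10^6 cells washed and sonicated, protein by Bradford; 20 µg per lane denatured 3 min at 95 °C, resolved on 14% SDS–PAGE, transferred to nitrocellulose; read-out pro-caspase-3 (32 kDa) and processed active subunit.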

[7] = Cytotoxicity against human HT29-AK cells after 72 hrs by MTT assay; format: functional, cell-based
HL-60 [8] = assay: Induction of apoptosis in human HL60 cells assessed as accumulation at sub-G0/G1 phase after 24 hrs by propidium iodide-based flow cytometry; format: functional, cell-based; procedure, shortened: as §2
Calf thymus DNA [9] = assay: Binding affinity to calf thymus DNA assessed as change in thermal melting temperature at compound to polynucleotide ratio of 0.3 at pH 7 by thermal melting analysis; conditions: Bos taurus
Nucleic Acid [10] = assay: Binding affinity to poy A-poly U RNA assessed as intercalation into double helix by circular dichroism analysis; format: nucleic-acid assay
Nucleic Acid [11] = assay: Binding affinity to poy A-poly U RNA by fluorimetric binding titration study; format: nucleic-acid assay
Calf thymus DNA [12] = assay: Binding affinity to calf thymus DNA assessed as intercalation into double helix by circular dichroism analysis; format: nucleic-acid assay; conditions: Bos taurus
Procedure, shortened: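 CD spectra of ct-DNA (1 × 10^-5 mol dm^-3) titrated at various r = [compound]/[ctDNA], change followed at 280 nm; induced acridine CD band at ct-DNA 1 × 10^-4 mol dm^-3; pH 7 Na cacodylate buffer, I = 0.05 M.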

Nucleic Acid [13] = assay: Binding affinity to poy A-poly U RNA assessed as change in thermal melting temperature at compound to polynucleotide ratio of 0.3 at pH 7 by […]; format: nucleic-acid assay
Procedure, shortened: (§3)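 Thermal melting of ds-polynucleotides at r = [compound]/[polynucleotide] = 0.3, pH 7 Na cacodylate buffer 0.02 M (I = 0.005 M; poly A–poly T at I = 0.05 M); ΔTm reported, error ±0.5 °C.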

Nucleic Acid [14] = assay: Binding affinity to poy A-poly T DNA assessed as change in thermal melting temperature at compound to polynucleotide ratio of 0.3 at pH 7 by […]; format: nucleic-acid assay; procedure, shortened: as §3
Calf thymus DNA [15] = assay: Binding affinity to calf thymus DNA by fluorimetric binding titration study; format: nucleic-acid assay; conditions: Bos taurus

Row | Structure (SMILES) | IC50 (HL-60 [1]) [µM] | Activity (HL-60 [2]) | Activity (HL-60 [3]) | IC50 (MDA-MB-231) [µM] | IC50 (MCF7) [µM] | Activity (HL-60 [4]) [%] | Activity (HL-60 [5]) [%] | IC50 (Plasmodium falciparum) [µM] | Activity (HL-60 [6]) | IC50 [7] [µM] | Activity (HL-60 [8]) | ΔTm (Calf thymus DNA [9]) [°C] | Activity (Nucleic Acid [10]) | Ks (Nucleic Acid [11]) [×10⁶ /M] | Activity (Calf thymus DNA [12]) | ΔTm (Nucleic Acid [13]) [°C] | ΔTm (Nucleic Acid [14]) [°C] | Ks (Calf thymus DNA [15]) [×10⁶ /M]
1 | COc1ccc2nc3cc(Cl)ccc3c(NCCCNC(=O)C[C@H]3O[C@@H]4O[C@@]5(C)CC[C@H]6[C@H](C)CC[C@@H]([C@H]3C)[C@@]46OO5)c2c1 | 3.08 | Active | Dose-dependent effect | 11.6 | 11.8 | 57 | 98 | 0.0224 | Dose-dependent effect | 9.91 | Dose-dependent effect | – | – | – | – | – | – | –
2 | COc1ccc2nc3cc(Cl)ccc3c(N3CCN(C(=O)C[C@H]4O[C@@H]5O[C@@]6(C)CC[C@H]7[C@H](C)CC[C@@H]([C@H]4C)[C@@]57OO6)CC3)c2c1 | 0.56 | – | – | 21.1 | 3.51 | – | – | 0.29 | – | > 750 | – | – | – | – | – | – | – | –
3 | COc1ccc2nc3cc(Cl)ccc3c(NCCNC(=O)C[C@H]3O[C@@H]4O[C@@]5(C)CC[C@H]6[C@H](C)CC[C@@H]([C@H]3C)[C@@]46OO5)c2c1 | 1.17 | – | – | 49 | 13.7 | – | – | 0.00596 | – | 194 | – | 3.1 | inactive | 1 | inactive | 2.4 | 0.6 | 1
4 | COc1ccc2nc3cc(Cl)ccc3c(NCCN)c2c1 | 12.5 | – | – | 8.12 | – | – | – | – | – | 6.57 | – | 9.3 | – | 1 | – | 2.2 | 2.9 | 1
5 | COc1ccc2nc3cc(Cl)ccc3c(NCCCCNC(=O)C[C@H]3O[C@@H]4O[C@@]5(C)CC[C@H]6[C@H](C)CC[C@@H]([C@H]3C)[C@@]46OO5)c2c1 | 1.58 | – | – | 43.3 | 11.7 | – | – | 0.0203 | – | 247 | – | – | – | – | – | – | – | –
6 | C[C@H]1[C@@H](O)O[C@@H]2O[C@@]3(C)CC[C@H]4[C@H](C)CC[C@@H]1[C@@]24OO3 [ARTENIMOL] | – | – | – | 99.8 | 45.2 | – | – | 0.0023 | – | 16.1 | – | – | – | – | – | – | – | –
